From ChEMBL document CHEMBL1144743, “Identification of prostaglandin D2 receptor antagonists based on a tetrahydropyridoindole scaffold” (Bioorg Med Chem Lett, 2008)

Key:
[1] = Binding affinity to human recombinant PGD2 receptor subtype 1 by radioligand competition binding assay
Summary of the method: (§1)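 Radioligand competition binding on recombinant human receptors, DP1 or thromboxane TP receptor; Ki values reported.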

[2] = Antagonist activity at PGD2 subtype 1 in human platelet rich plasma assessed as inhibition of PGD2-induced accumulation of cAMP; assay type: functional
Summary of the method: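 Blood from normal human volunteers; PRP prepared by centrifugation at 150g for 15 min. IBMX added (2 mM final) to block cAMP degradation. PRP samples preincubated 10 min at 37 °C with increasing compound concentrations in DMSO before PGD2 challenge. Reaction stopped with ethanol to lyse cells and extract cAMP. IC50 reported.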

[3] = target: T1, Thromboxane A2 receptor (Homo sapiens, UniProt P21731); experiment: Binding affinity to human recombinant TP receptor by radioligand competition binding assay; summary of the method: as §1
T1 sequence (P21731 whole entry): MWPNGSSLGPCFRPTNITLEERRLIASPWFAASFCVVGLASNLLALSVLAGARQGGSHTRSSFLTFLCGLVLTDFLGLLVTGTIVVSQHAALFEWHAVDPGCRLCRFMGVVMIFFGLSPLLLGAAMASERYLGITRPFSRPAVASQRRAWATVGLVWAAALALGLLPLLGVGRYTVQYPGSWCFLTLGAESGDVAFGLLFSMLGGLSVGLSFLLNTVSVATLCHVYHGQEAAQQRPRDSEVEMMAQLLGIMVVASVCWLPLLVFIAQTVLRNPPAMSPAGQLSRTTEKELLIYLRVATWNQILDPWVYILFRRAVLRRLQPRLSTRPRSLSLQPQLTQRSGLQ

[4] = Bioavailability in rat; assay type: ADME, organism-based; conditions: in vivo
[5] = Half life in rat; assay type: ADME, organism-based; conditions: in vivo
[6] = target: T2, Prostaglandin E2 receptor EP1 subtype (Homo sapiens, UniProt P34995); experiment: Binding affinity to EP1 receptor
T2 sequence (P34995 whole entry): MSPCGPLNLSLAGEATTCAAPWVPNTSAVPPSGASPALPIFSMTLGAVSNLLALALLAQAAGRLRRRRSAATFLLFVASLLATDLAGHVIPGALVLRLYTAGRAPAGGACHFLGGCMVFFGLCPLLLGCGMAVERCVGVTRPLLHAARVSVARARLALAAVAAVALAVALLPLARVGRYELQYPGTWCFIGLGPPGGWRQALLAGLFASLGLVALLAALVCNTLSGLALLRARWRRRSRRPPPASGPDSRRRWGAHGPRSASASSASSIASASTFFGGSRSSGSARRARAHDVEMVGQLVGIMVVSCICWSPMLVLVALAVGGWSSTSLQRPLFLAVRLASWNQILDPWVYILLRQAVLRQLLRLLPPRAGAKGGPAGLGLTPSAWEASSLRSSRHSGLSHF

[7] = target: Prostaglandin E2 receptor EP4 subtype (Homo sapiens, UniProt P35408); experiment: Binding affinity to EP4 receptor
Prostaglandin E2 receptor EP4 subtype, sequence (P35408 whole entry): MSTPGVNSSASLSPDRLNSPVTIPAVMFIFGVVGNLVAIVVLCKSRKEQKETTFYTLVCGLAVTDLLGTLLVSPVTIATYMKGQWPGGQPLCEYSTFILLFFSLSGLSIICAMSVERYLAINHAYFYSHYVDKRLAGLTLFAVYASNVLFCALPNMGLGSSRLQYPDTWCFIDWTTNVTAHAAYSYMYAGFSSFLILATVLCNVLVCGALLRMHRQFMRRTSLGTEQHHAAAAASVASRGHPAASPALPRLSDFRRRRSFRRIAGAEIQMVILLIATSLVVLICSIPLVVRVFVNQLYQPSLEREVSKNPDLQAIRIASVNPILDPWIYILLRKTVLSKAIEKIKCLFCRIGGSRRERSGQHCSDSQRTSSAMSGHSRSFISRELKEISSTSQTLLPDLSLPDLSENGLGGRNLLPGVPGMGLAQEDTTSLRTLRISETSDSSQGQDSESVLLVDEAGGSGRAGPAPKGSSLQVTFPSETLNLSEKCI

[8] = target: Prostaglandin F2-alpha receptor (Homo sapiens, UniProt P43088); experiment: Binding affinity to FP receptor
Prostaglandin F2-alpha receptor, sequence (P43088 whole entry): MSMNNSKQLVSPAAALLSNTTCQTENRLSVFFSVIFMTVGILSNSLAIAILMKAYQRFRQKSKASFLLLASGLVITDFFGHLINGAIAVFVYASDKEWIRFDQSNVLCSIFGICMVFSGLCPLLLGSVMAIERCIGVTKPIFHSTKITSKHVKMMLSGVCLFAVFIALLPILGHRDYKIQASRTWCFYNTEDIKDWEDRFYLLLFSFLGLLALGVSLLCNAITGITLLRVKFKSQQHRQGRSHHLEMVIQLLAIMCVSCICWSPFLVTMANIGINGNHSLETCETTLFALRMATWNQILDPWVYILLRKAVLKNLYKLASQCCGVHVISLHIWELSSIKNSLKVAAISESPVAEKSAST

[9] = target: T3, Prostaglandin E2 receptor EP3 subtype (Homo sapiens, UniProt P43115); experiment: Binding affinity to EP3 receptor
T3 sequence (P43115 whole entry): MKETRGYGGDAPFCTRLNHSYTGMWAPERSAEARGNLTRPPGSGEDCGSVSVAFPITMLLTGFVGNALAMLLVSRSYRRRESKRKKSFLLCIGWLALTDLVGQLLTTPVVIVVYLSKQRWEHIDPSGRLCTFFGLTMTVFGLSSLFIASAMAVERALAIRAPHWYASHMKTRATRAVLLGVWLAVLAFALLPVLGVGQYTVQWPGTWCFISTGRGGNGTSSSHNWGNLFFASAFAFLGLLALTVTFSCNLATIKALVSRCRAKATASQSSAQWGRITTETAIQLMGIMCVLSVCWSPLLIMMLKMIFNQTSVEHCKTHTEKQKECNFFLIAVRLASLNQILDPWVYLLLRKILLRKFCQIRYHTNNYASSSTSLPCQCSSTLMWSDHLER

[10] = target: Prostacyclin receptor (Homo sapiens, UniProt P43119); experiment: Binding affinity to IP receptor
Prostacyclin receptor, sequence (P43119 whole entry): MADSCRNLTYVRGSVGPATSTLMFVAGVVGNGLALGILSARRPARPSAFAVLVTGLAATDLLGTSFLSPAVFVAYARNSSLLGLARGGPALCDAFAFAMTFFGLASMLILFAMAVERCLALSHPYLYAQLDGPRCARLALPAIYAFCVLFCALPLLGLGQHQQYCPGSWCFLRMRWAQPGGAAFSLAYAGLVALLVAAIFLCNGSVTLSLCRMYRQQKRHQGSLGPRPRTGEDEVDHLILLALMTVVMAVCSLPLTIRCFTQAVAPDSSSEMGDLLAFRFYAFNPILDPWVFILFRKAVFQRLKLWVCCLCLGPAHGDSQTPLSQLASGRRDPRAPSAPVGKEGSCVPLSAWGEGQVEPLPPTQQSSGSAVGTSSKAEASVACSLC

[11] = target: Prostaglandin E2 receptor EP2 subtype (Homo sapiens, UniProt P43116); experiment: Binding affinity to EP2 receptor
Prostaglandin E2 receptor EP2 subtype, sequence (P43116 whole entry): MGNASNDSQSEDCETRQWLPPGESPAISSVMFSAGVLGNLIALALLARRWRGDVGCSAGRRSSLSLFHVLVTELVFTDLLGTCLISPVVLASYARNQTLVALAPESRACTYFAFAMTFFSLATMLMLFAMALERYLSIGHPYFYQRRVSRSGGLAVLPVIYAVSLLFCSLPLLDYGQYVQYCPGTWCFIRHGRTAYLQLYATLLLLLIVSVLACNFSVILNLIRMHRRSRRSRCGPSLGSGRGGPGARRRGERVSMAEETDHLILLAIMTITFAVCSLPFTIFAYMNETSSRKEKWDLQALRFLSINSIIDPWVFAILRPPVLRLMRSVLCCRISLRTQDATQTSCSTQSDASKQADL

[12] = target: T4, Prostaglandin D2 receptor 2 (Homo sapiens, UniProt Q9Y5Y4); experiment: Binding affinity to CRTH2 receptor
T4 sequence (Q9Y5Y4 whole entry): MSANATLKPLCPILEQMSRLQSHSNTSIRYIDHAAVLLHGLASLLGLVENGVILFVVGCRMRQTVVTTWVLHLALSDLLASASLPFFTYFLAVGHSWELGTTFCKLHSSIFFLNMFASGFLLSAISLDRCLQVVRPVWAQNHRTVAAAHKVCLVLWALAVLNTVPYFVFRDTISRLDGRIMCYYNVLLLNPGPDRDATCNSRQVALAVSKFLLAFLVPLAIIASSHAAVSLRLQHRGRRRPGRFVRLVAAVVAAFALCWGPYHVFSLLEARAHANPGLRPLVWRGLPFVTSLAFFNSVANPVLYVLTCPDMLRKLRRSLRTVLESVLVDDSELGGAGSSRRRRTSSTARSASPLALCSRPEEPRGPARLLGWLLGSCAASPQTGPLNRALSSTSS

SMILES	Ki [1]	IC50 [2]	Ki [3]	other results
CS(=O)(=O)c1cc(F)cc2c1c(Sc1ccc(Cl)cc1F)c1n2CCC1CC(=O)O (stereo not given)	3.5 nM	32.1 nM	198 nM	–
CCC(CC)c1cc(F)cc2c1c(Sc1ccc(Cl)cc1)c1n2CCC1CC(=O)O (stereo not given)	8.1 nM	21.6 nM	363 nM	–
O=C(O)CC1CCn2c1c(Sc1ccc(Cl)cc1)c1c(Br)cc(F)cc12 (stereo not given)	7.7 nM	–	17 nM	–
CC(C)C(O)c1cc(F)cc2c1c(Sc1ccc(Cl)cc1)c1n2CCC1CC(=O)O (stereo not given)	7.9 nM	509 nM	484 nM	–
CC(O)c1cc(F)cc2c1c(Sc1ccc(Cl)cc1)c1n2CCC1CC(=O)O (stereo not given)	2.5 nM	56 nM	273 nM	–
CS(=O)(=O)c1cc(F)cc2c1c(-c1cccc(-c3ccccc3)c1)c1n2CCC1CC(=O)O (stereo not given)	1.7 nM	31.6 nM	310 nM	–
CCS(=O)(=O)c1cc(F)cc2c1c(Sc1ccc(Cl)cc1)c1n2CCC1CC(=O)O (stereo not given)	2.3 nM	34 nM	250 nM	–
CS(=O)(=O)c1cc(F)cc2c1c(C(=O)c1ccc(Cl)cc1)c1n2CCC1CC(=O)O (stereo not given)	6.9 nM	–	6970 nM	–
CC(=O)c1cc(F)cc2c1c(Sc1ccc(Cl)cc1)c1n2CCC1CC(=O)O (stereo not given)	3.6 nM	101 nM	674 nM	–
CS(=O)(=O)c1cc(F)cc2c1c(Cc1ccc(Cl)cc1)c1n2CCC1CC(=O)O (stereo not given)	0.5 nM	4.7 nM	11.7 nM	–
CSC(C)c1cc(F)cc2c1c(Sc1ccc(Cl)cc1)c1n2CCC1CC(=O)O (stereo not given)	1.6 nM	4.1 nM	27.5 nM	–
CS(=O)(=O)c1cc(F)cc2c1c(Sc1ccc(Cl)cc1)c1n2CCC1CC(=O)O (stereo not given)	1.3 nM	10.4 nM	226 nM	–
O=C(O)CC1CCn2c1c(Sc1ccc(Cl)cc1)c1ccc(F)cc12 (stereo not given)	132 nM	–	17 nM	–
CC(c1ccc(Cl)cc1)c1c2n(c3cc(F)cc(S(C)(=O)=O)c13)CCC2CC(=O)O (stereo not given)	14.7 nM	–	3190 nM	–
CS(=O)(=O)c1cc(F)cc2c1c(Sc1ccc(C(F)(F)F)cc1)c1n2CCC1CC(=O)O (stereo not given)	1.8 nM	29.2 nM	286 nM	–
CS(=O)(=O)c1cc(F)cc2c1c(CCc1ccc(Cl)cc1)c1n2CCC1CC(=O)O (stereo not given)	18.9 nM	–	219 nM	–
CS(=O)(=O)c1cc(F)cc2c1c(Sc1ccc3ccccc3c1)c1n2CCC1CC(=O)O (stereo not given)	1.2 nM	40 nM	583 nM	–
CS(=O)(=O)c1cc(F)cc2c1c(C(=O)c1ccc(Cl)cc1)c1n2CCCC1CC(=O)O (stereo not given)	3 nM	4.6 nM	513 nM	bioavailability [4]: 100%; half-life [5]: 4.4 h
CCC(OC)c1cc(F)cc2c1c(Sc1ccc(Cl)cc1)c1n2CCC1CC(=O)O (stereo not given)	1.1 nM	6.7 nM	200 nM	–
CC(C)c1cc(F)cc2c1c(Sc1ccc(Cl)cc1)c1n2CCC1CC(=O)O (stereo not given)	2.4 nM	8.6 nM	46 nM	–
CS(=O)(=O)c1cc(F)cc2c1c(C(=O)c1ccc(Cl)cc1)c1n2CCCCC1CC(=O)O (stereo not given)	1.4 nM	5.2 nM	675 nM	–
CS(=O)(=O)c1cc(F)cc2c1c(C(=O)c1ccc(Cl)cc1)c1n2CCC[C@H]1CC(=O)O	36 nM	–	7150 nM	Ki [6]: 2170 nM; Ki [7]: > 16100 nM; Ki [8]: > 24800 nM; Ki [9]: > 21400 nM; Ki [10]: > 22500 nM; Ki [11]: > 29200 nM
O=C(O)CC1CCn2c1c(Sc1ccc(Cl)cc1)c1c(C3CC3)cc(F)cc12 (stereo not given)	5.7 nM	–	136 nM	–
CS(=O)(=O)c1cc(F)cc2c1c(C(=O)c1ccc(Cl)cc1)c1n2CCC[C@@H]1CC(=O)O	1 nM	4.6 nM	168 nM	Ki [6]: 142 nM; Ki [7]: > 16500 nM; Ki [8]: 21100 nM; Ki [9]: 5060 nM; Ki [10]: > 21200 nM; Ki [12]: 19200 nM; Ki [11]: 3400 nM
